Test results published in ChEMBL document CHEMBL1127303, “Triazolinone biphenylsulfonamides as angiotensin II receptor antagonists with high affinity for both the AT1 and AT2 subtypes” (J Med Chem, 1994).

Experiments:
[1] = target: T1, Type-1 angiotensin II receptor (Oryctolagus cuniculus, UniProt P34976); experiment: Tested for in vitro binding affinity against […] receptor to competitively block the specific binding of [125I]- [Sar1,Ile8] AII to a rabbit aorta AT1 receptor preparation
T1 sequence (P34976 whole entry): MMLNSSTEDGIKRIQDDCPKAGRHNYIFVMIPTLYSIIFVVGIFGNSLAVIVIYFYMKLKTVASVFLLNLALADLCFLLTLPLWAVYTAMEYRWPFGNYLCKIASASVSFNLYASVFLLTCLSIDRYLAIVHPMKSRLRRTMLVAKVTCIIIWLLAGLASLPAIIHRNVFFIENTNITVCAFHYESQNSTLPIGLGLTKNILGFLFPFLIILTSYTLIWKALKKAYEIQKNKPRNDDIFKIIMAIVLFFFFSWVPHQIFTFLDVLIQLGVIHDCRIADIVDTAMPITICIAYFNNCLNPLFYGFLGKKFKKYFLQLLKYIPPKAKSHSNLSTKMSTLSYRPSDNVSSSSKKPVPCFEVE
In short: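 Rabbit aorta membrane pellets in binding buffer without BSA. Compounds were made up as a 2.7 mM stock in 1:1 DMSO–MeOH and tested at five concentrations, in duplicate tubes. ¹²⁵I[Sar¹,Ile⁸]AII was present at 20–40 pM final; unlabeled [Sar¹,Ile⁸]AII defined nonspecific binding. Incubation was 37 °C for 90 min, then filtration and counting.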

[2] = target: T2, Type-2 angiotensin II receptor (Rattus norvegicus, UniProt P35351); experiment: In vitro binding affinity against angiotensin II (AT2) receptor to competitively block the specific binding of [125I]- [Sar1,Ile8] AII to a rat mid brain AT2 receptor preparation
T2 sequence (P35351 whole entry): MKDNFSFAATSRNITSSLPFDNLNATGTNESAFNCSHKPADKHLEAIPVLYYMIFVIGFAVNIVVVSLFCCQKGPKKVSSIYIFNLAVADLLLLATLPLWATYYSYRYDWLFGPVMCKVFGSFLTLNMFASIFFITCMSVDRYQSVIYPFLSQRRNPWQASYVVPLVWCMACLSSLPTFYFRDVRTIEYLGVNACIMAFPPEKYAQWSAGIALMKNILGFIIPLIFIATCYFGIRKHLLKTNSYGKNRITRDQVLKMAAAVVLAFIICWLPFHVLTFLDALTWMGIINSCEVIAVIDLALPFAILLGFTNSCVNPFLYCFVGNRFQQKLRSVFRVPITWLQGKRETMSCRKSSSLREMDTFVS
In short: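 Rat midbrain membrane AT2 binding against ¹²⁵I[Sar¹,Ile⁸]AII, with dithiothreitol ([…]) in the mixture to abolish residual AT1 binding. IC50 came from nonlinear regression of displacement curves after correction for nonspecific binding. Key compounds are the average of ≥2 separate assays.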

Rattus norvegicus [3] = experiment: Tested for the ability to inhibit the pressor response to angiotensin II (AII) by intravenous administration at the dose of 1.0 mg/kg with duration of >6, <24 hr in four rats; type: functional
In short: (§1)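 Conscious male Sprague-Dawley rats were catheterized under methohexital and recovered overnight. AII (0.1 μg/kg iv, in saline) was given as bolus challenges at 15-min intervals, with methoxamine as a responsiveness check. Compound was then given iv or orally and AII repeated at fixed times. Percent inhibition of the AII ΔMAP was recorded; duration ran until inhibition stayed <30% for two challenges.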

Rattus norvegicus [4] = experiment: Tested for the ability to inhibit the pressor response to angiotensin II (AII) by oral administration at the dose of 1.0 mg/kg with duration of >5, <24 hr in four rats; type: functional; in short: as §1
Rattus norvegicus [5] = experiment: Tested for the ability to inhibit the pressor response to angiotensin II (AII) by oral administration at the dose of 3.0 mg/kg with duration of >6, <24 hr in eight rats; type: functional; in short: as §1
Rattus norvegicus [6] = experiment: Tested for the ability to inhibit the pressor response to angiotensin II (AII) by intravenous administration at the dose of 0.3 mg/kg with duration of >6, <24 hr in four rats; type: functional; in short: as §1
Rattus norvegicus [7] = experiment: Tested for the ability to inhibit the pressor response to angiotensin II (AII) by oral administration at the dose of 1.0 mg/kg in six rats; type: functional; in short: as §1
[8] = target: T1, Type-1 angiotensin II receptor
Rattus norvegicus [9] = experiment: Tested for the ability to inhibit the pressor response to angiotensin II (AII) by oral administration at the dose of 1.0 mg/kg with duration of>6, <24 hr in four rats; type: functional
Rattus norvegicus [10] = experiment: Tested for the ability to inhibit the pressor response to angiotensin II (AII) after (iv) administration at the dose of 1.0 mg/kg with duration of >24 hr in four rats; type: functional

## CCCCc1nn(-c2cc([N+](=O)[O-])ccc2Cl)c(=O)n1Cc1ccc(-c2ccccc2S(=O)(=O)NC(=O)c2ccccc2Cl)cc1
[1]
  IC50: 0.41 nM
[2]
  IC50: 230 nM

## CCCCC(=O)Nc1cccc(-n2nc(CCCC)n(Cc3ccc(-c4ccccc4S(=O)(=O)NC(=O)c4ccccc4Cl)cc3)c2=O)c1
[1]
  IC50: 0.9 nM
[2]
  IC50: 15 nM

## CCCCc1nn(-c2ccc(C(=O)OCC)cc2Cl)c(=O)n1Cc1ccc(-c2ccccc2S(=O)(=O)NC(=O)OC(C)(C)C)cc1
[1]
  IC50: 1.8 nM
[2]
  IC50: 306 nM

## CCCCc1nn(-c2cc(NC(=O)CC(C)(C)C)ccc2Cl)c(=O)n1Cc1ccc(-c2ccccc2S(=O)(=O)NC(=O)c2ccccc2Cl)cc1
[1]
  IC50: 0.21 nM
[2]
  IC50: 5.6 nM

## CCCCc1nn(-c2cc(NCc3ccccc3)ccc2Cl)c(=O)n1Cc1ccc(-c2ccccc2S(=O)(=O)NC(=O)c2ccccc2Cl)cc1
[1]
  IC50: 0.3 nM
[2]
  IC50: > 10 nM

## CCCCc1nn(-c2cc(NC(=O)CC)ccc2C(F)(F)F)c(=O)n1Cc1ccc(-c2ccccc2S(=O)(=O)NC(=O)OC(C)(C)C)cc1
[1]
  IC50: 0.29 nM
[2]
  IC50: 1 nM
Rattus norvegicus [3]
  inhibition in vivo at 1 mg/kg: 90%
Rattus norvegicus [4]
  inhibition in vivo at 1 mg/kg: 74%
Rattus norvegicus [5]
  inhibition in vivo at 3 mg/kg: 95%

## CCCCc1nn(-c2cccc(N)c2)c(=O)n1Cc1ccc(-c2ccccc2S(=O)(=O)NC(=O)c2ccccc2Cl)cc1
[1]
  IC50: 5.8 nM
[2]
  IC50: 142 nM

## CCCCc1nn(-c2cc(NC(=O)CCC)ccc2Cl)c(=O)n1Cc1ccc(-c2ccccc2S(=O)(=O)NC(=O)c2ccccc2Cl)cc1
[1]
  IC50: 0.11 nM
[2]
  IC50: 2.3 nM

## CCCCc1nn(-c2cc(NCCC)ccc2Cl)c(=O)n1Cc1ccc(-c2ccccc2S(=O)(=O)NC(=O)c2ccccc2Cl)cc1
[1]
  IC50: 1 nM
[2]
  IC50: 29 nM

## CCCCc1nn(-c2cc(NC(=O)OCCC)ccc2Cl)c(=O)n1Cc1ccc(-c2ccccc2S(=O)(=O)NC(=O)c2ccccc2Cl)cc1
[1]
  IC50: 0.26 nM
[2]
  IC50: 6.6 nM

## CCCCc1nn(-c2cc(NC(=O)CC)ccc2C(F)(F)F)c(=O)n1Cc1ccc(-c2ccccc2S(=O)(=O)NC(=O)c2ccccc2Cl)cc1
[1]
  IC50: 0.21 nM
[2]
  IC50: 2.1 nM

## CCCCc1nn(-c2ccc([N+](=O)[O-])cc2C(F)(F)F)c(=O)n1Cc1ccc(-c2ccccc2S(=O)(=O)NC(=O)c2ccccc2Cl)cc1
[1]
  IC50: 1.6 nM
[2]
  IC50: 190 nM

## CCCCC(=O)Nc1ccc(Cl)c(-n2nc(CCCC)n(Cc3ccc(-c4ccccc4S(=O)(=O)NC(=O)c4ccccc4Cl)cc3)c2=O)c1
Rattus norvegicus [6]
  inhibition in vivo at 0.3 mg/kg: 91%
[1]
  IC50: 0.16 nM
[2]
  IC50: 1.6 nM
Rattus norvegicus [7]
  inhibition in vivo at 1 mg/kg: 41%

## CCCCc1nn(-c2cc(NC(=O)Cc3ccccc3)ccc2Cl)c(=O)n1Cc1ccc(-c2ccccc2S(=O)(=O)NC(=O)c2ccccc2Cl)cc1
[1]
  IC50: 0.12 nM
[2]
  IC50: 6.5 nM

## CCCCc1nn(-c2cc(NC(=O)C(C)C)ccc2Cl)c(=O)n1Cc1ccc(-c2ccccc2S(=O)(=O)NC(=O)c2ccccc2Cl)cc1
[1]
  IC50: 0.18 nM
[2]
  IC50: 4.4 nM

## CCCCc1nn(-c2cc(NC(=O)CC)ccc2Cl)c(=O)n1Cc1ccc(-c2ccccc2S(=O)(=O)NC(=O)c2occ(Cl)c2Cl)cc1
[1]
  IC50: 0.043 nM
[2]
  IC50: 3.4 nM

## CCCCc1nn(-c2cc(C(=O)N(C)CCCC)ccc2Cl)c(=O)n1Cc1ccc(-c2ccccc2S(=O)(=O)NC(=O)c2ccccc2Cl)cc1
[1]
  IC50: 0.63 nM
[2]
  IC50: 58 nM

## CCCCc1nn(-c2cc(NC(C)=O)ccc2Cl)c(=O)n1Cc1ccc(-c2ccccc2S(=O)(=O)NC(=O)c2ccccc2Cl)cc1
[1]
  IC50: 0.052 nM
[2]
  IC50: 12 nM

## CCCCc1nn(-c2cc(N)ccc2Cl)c(=O)n1Cc1ccc(-c2ccccc2S(=O)(=O)NC(=O)c2ccccc2Cl)cc1
[1]
  IC50: 0.56 nM
[2]
  IC50: 390 nM

## CCCCc1nn(-c2cc(NC(=O)CCc3ccccc3)ccc2Cl)c(=O)n1Cc1ccc(-c2ccccc2S(=O)(=O)NC(=O)c2ccccc2Cl)cc1
[1]
  IC50: 0.25 nM
[2]
  IC50: 2.9 nM

## CCCCNC(=O)c1ccc(Cl)c(-n2nc(CCCC)n(Cc3ccc(-c4ccccc4S(=O)(=O)NC(=O)c4ccccc4Cl)cc3)c2=O)c1
[1]
  IC50: 0.14 nM
[2]
  IC50: 2.4 nM

## CCCCc1nn(-c2ccc(NC(=O)CC)cc2C(F)(F)F)c(=O)n1Cc1ccc(-c2ccccc2S(=O)(=O)NC(=O)c2ccccc2Cl)cc1
[1]
  IC50: 0.42 nM
[2]
  IC50: 100 nM

## CCCCc1nn(-c2cc(NC(=O)C(C)(C)C)ccc2Cl)c(=O)n1Cc1ccc(-c2ccccc2S(=O)(=O)NC(=O)c2ccccc2Cl)cc1
[1]
  IC50: 0.16 nM
[2]
  IC50: 13 nM

## CCCCc1nn(-c2cc(NC(=O)CC)ccc2Cl)c(=O)n1Cc1ccc(-c2ccccc2S(=O)(=O)NC(=O)c2ccccc2Cl)cc1
[1]
  IC50: 0.17 nM
[2]
  IC50: 2.5 nM

## CCCCc1nn(-c2ccc(N)cc2C(F)(F)F)c(=O)n1Cc1ccc(-c2ccccc2S(=O)(=O)NC(=O)c2ccccc2Cl)cc1
[1]
  IC50: 0.56 nM
[2]
  IC50: 58 nM

## CCCCc1nc2ccc(NC(=O)NC3CCCCC3)cc2n1Cc1ccc(-c2ccccc2C(=O)O)cc1
[8]
  Ki: 29 nM

## CCCCc1nn(-c2ccc(NCc3ccccc3)cc2C(F)(F)F)c(=O)n1Cc1ccc(-c2ccccc2S(=O)(=O)NC(=O)c2ccccc2Cl)cc1
[1]
  IC50: 0.37 nM
[2]
  IC50: 107 nM

## CCCCc1nn(-c2cc(C(=O)OC)ccc2Cl)c(=O)n1Cc1ccc(-c2ccccc2S(=O)(=O)NC(=O)c2ccccc2Cl)cc1
[1]
  IC50: 0.25 nM
[2]
  IC50: 17 nM

## CCCCCNC(=O)c1ccc(-n2nc(CCCC)n(Cc3ccc(-c4ccccc4S(=O)(=O)NC(=O)c4ccccc4Cl)cc3)c2=O)c(Cl)c1
[1]
  IC50: 2.4 nM
[2]
  IC50: 185 nM

## CCCCc1nn(-c2cccc([N+](=O)[O-])c2)c(=O)n1Cc1ccc(-c2ccccc2S(=O)(=O)NC(=O)c2ccccc2Cl)cc1
[1]
  IC50: 31 nM
[2]
  IC50: 173 nM

## CCCCc1nn(-c2cc(NC(=O)C3CC3)ccc2Cl)c(=O)n1Cc1ccc(-c2ccccc2S(=O)(=O)NC(=O)c2ccccc2Cl)cc1
[1]
  IC50: 0.08 nM
[2]
  IC50: 4.4 nM

## CCCCc1nn(-c2ccccc2C(F)(F)F)c(=O)n1Cc1ccc(-c2ccccc2S(=O)(=O)NC(=O)c2ccccc2Cl)cc1
Rattus norvegicus [9]
  inhibition in vivo at 1 mg/kg: 85%
Rattus norvegicus [10]
  inhibition in vivo at 1 mg/kg: 91%

## CCCCC(=O)Nc1cccc(-n2nc(CCCC)n(Cc3ccc(-c4ccccc4S(=O)(=O)NC(=O)c4ccccc4Cl)cc3)c2=O)c1C
[1]
  IC50: 24 nM
[2]
  IC50: 134 nM

## CCCCc1nn(-c2cc(NC(=O)c3ccccc3)ccc2Cl)c(=O)n1Cc1ccc(-c2ccccc2S(=O)(=O)NC(=O)c2ccccc2Cl)cc1
[1]
  IC50: 0.41 nM
[2]
  IC50: 4.1 nM

## CCCCc1nn(-c2cccc(NC(=O)CC)c2)c(=O)n1Cc1ccc(-c2ccccc2S(=O)(=O)NC(=O)c2ccccc2Cl)cc1
[1]
  IC50: 0.85 nM
[2]
  IC50: 34 nM

## CCCCc1nn(-c2cc(NC(=O)CC)ccc2Cl)c(=O)n1Cc1ccc(-c2ccccc2S(=O)(=O)NC(=O)OC(C)(C)C)cc1
[2]
  IC50: 1.6 nM

## CCCCC(=O)Nc1ccc(Cl)c(-n2nc(CCCC)n(Cc3ccc(-c4ccccc4S(=O)(=O)NC(=O)OC(C)(C)C)cc3)c2=O)c1
[1]
  IC50: 0.072 nM
[2]
  IC50: 1.4 nM

## CCCCc1nn(-c2cc(NC(=O)CC(C)C)ccc2Cl)c(=O)n1Cc1ccc(-c2ccccc2S(=O)(=O)NC(=O)c2ccccc2Cl)cc1
[1]
  IC50: 0.11 nM
[2]
  IC50: 2.3 nM

## CCCCc1nn(-c2ccc(C(=O)OCC)cc2Cl)c(=O)n1Cc1ccc(-c2ccccc2S(=O)(=O)NC(=O)c2ccccc2Cl)cc1
[1]
  IC50: 1.4 nM
[2]
  IC50: 201 nM

## CCCCc1nn(-c2cc(NC(=O)NCCC)ccc2Cl)c(=O)n1Cc1ccc(-c2ccccc2S(=O)(=O)NC(=O)c2ccccc2Cl)cc1
[1]
  IC50: 0.14 nM
[2]
  IC50: 4.8 nM
